Source: ChEMBL document CHEMBL4007497, “Development of Potent and Selective Antagonists for the UTP-Activated P2Y4 Receptor” (J Med Chem, 2017)
Where “and” joins values, the source holds several entries; their conditions need not be identical. Equal values may be shown once. One block for each compound: values may come before it. Calls of active or inactive are those of the source. The calls are words filed in the database; no cut-off is given here.

Columns and labels:
P2Y purinoceptor 4 [1] = target: T1, P2Y purinoceptor 4 (Homo sapiens, UniProt P51582); assay: Antagonist activity at human P2Y4 receptor transfected in human 1321N1 cells assessed as inhibition of UTP-activated intracellular calcium mobilization at 100 uM preincubated for 30 mins followed by UTP addition by fluo-4-dye based fluorescence assay; type: functional, cell-based
T1 sequence (P51582 whole entry): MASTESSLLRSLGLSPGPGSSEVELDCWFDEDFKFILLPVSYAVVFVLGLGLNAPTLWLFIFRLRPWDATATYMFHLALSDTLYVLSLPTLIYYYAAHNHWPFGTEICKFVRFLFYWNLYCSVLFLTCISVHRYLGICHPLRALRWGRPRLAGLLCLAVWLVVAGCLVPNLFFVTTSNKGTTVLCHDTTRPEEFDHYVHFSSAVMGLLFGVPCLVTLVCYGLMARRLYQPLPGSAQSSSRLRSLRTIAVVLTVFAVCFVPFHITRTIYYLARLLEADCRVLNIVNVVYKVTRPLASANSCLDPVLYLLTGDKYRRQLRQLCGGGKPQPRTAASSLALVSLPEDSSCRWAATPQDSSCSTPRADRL

P2Y purinoceptor 4 [2] = target: T1, P2Y purinoceptor 4; assay: Non-competitive antagonist activity at human P2Y4 receptor transfected in human 1321N1 cells assessed as inhibition of UTP-activated intracellular calcium mobilization at 15 uM preincubated for 30 mins followed by UTP addition by fluo-4-dye based fluorescence assay; type: functional, cell-based
Method in brief: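 Fluo-4-loaded 1321N1 cells stably expressing human P2Y4 were preincubated 30 min with fixed antagonist concentrations up to 15 μM in HBSS. Full UTP concentration-response curves were then recorded by injecting UTP and reading fluorescence immediately (ex 488/em 525 nm). The mode of antagonism was judged from depression of the maximum versus rightward shift. EC50 values were compared by unpaired t-test.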

P2Y purinoceptor 4 [3] = target: T1, P2Y purinoceptor 4; assay: Antagonist activity at human P2Y4 receptor transfected in human 1321N1 cells assessed as inhibition of UTP-activated intracellular calcium mobilization preincubated for 30 mins followed by UTP addition by fluo-4-dye based fluorescence assay; type: functional, cell-based
Method in brief: (§1)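 1321N1 astrocytoma cells stably expressing the human P2Y subtype, grown in DMEM with 10 % FCS and 200 μg/mL G418 at 37 °C. Plated 50,000 cells/well about 24 h before testing. Cells loaded with fluo-4 AM for 1 h, then placed in HBSS and preincubated 30 min with compound. Agonist was injected at about EC80: ADP 500 nM (P2Y1), UTP 500 nM (P2Y2, P2Y4), UDP 750 nM (P2Y6). Fluorescence read at ex 488/em 525 nm. At least three independent experiments in duplicate. IC50 obtained by nonlinear regression.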

P2Y purinoceptor 6 [4] = target: T2, P2Y purinoceptor 6 (Homo sapiens, UniProt Q15077); assay: Antagonist activity at human P2Y6 receptor transfected in human 1321N1 cells assessed as inhibition of UDP-activated intracellular calcium mobilization preincubated for 30 mins followed by UDP addition by fluo-4-dye based fluorescence assay; type: functional, cell-based; method in brief: as §1
T2 sequence (Q15077 whole entry): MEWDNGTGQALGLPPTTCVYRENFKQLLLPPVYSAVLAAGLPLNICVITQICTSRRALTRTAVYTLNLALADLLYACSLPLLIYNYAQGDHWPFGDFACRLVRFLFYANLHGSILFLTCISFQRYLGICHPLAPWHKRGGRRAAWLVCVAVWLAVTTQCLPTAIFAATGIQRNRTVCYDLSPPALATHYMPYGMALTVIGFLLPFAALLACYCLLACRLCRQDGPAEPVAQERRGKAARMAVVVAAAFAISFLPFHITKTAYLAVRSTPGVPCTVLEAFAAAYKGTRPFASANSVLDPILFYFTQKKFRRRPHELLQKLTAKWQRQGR

P2Y purinoceptor 1 [5] = target: T3, P2Y purinoceptor 1 (Homo sapiens, UniProt P47900); assay: Antagonist activity at human P2Y1 receptor transfected in human 1321N1 cells assessed as inhibition of ADP-activated intracellular calcium mobilization preincubated for 30 mins followed by ADP addition by fluo-4-dye based fluorescence assay; type: functional, cell-based; method in brief: as §1
T3 sequence (P47900 whole entry): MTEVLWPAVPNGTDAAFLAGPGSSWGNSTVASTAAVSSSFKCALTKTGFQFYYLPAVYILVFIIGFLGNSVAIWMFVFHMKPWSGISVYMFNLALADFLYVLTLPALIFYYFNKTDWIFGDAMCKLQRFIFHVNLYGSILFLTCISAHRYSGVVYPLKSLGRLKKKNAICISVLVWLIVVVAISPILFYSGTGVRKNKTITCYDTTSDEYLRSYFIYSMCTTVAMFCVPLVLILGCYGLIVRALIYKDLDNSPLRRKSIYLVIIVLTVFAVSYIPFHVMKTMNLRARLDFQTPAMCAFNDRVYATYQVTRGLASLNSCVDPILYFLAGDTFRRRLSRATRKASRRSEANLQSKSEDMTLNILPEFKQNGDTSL

P2Y purinoceptor 2 = P2Y purinoceptor 2 (Homo sapiens, UniProt P41231); assay: Antagonist activity at human P2Y2 receptor transfected in human 1321N1 cells assessed as inhibition of UTP-activated intracellular calcium mobilization preincubated for 30 mins followed by UTP addition by fluo-4-dye based fluorescence assay; type: functional, cell-based; method in brief: as §1
P2Y purinoceptor 2, sequence (P41231 whole entry): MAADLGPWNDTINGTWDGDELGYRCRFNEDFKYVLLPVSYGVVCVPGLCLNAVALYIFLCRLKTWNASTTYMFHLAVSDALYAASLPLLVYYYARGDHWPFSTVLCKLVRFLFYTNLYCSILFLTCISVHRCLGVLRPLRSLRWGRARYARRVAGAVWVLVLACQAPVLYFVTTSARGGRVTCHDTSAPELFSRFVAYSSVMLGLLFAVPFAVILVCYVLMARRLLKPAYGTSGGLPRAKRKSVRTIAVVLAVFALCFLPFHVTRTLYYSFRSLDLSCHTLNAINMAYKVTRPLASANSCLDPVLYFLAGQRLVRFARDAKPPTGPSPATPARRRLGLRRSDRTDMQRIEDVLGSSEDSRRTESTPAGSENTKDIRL

P2Y purinoceptor 12 [6] = target: T4, P2Y purinoceptor 12 (Homo sapiens, UniProt Q9H244); assay: Antagonist activity at human P2Y12 receptor expressed in CHO cells assessed as inhibition of 2-MeSADP-induced beta-arrestin translocation preincubated for 30 mins followed by 2-MeSADP addition measured after 90 mins by luminescence-based topcount method; type: cell-based
T4 sequence (Q9H244 whole entry): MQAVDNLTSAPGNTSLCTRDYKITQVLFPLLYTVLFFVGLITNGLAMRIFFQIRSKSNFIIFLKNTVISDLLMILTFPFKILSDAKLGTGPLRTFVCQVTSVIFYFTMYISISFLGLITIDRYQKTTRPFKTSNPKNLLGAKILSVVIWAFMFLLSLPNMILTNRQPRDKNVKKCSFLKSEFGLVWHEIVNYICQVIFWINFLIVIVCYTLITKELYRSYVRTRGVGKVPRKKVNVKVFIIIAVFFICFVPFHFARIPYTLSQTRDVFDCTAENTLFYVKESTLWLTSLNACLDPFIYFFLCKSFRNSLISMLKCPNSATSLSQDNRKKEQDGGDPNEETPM

P2Y purinoceptor 6 [7] = target: T2, P2Y purinoceptor 6; assay: Antagonist activity at human P2Y6 receptor transfected in human 1321N1 cells assessed as inhibition of UDP-activated intracellular calcium mobilization at 50 uM preincubated for 30 mins followed by UDP addition by fluo-4-dye based fluorescence assay; type: functional, cell-based
P2Y purinoceptor 1 [8] = target: T3, P2Y purinoceptor 1; assay: Antagonist activity at human P2Y1 receptor transfected in human 1321N1 cells assessed as inhibition of ADP-activated intracellular calcium mobilization at 50 uM preincubated for 30 mins followed by ADP addition by fluo-4-dye based fluorescence assay; type: functional, cell-based
P2Y purinoceptor 12 [9] = target: T4, P2Y purinoceptor 12; assay: Competitive antagonist activity at human P2Y12 receptor expressed in CHO cells assessed as forskolin/ 2-methylthio-ADP-induced cAMP production preincubated for 10 mins followed 2-methylthio-ADP addition measured after 3.5 hrs by luciferase reporter gene assay; type: functional, cell-based; settings: read-out: pA2 (converted)

Compound: Nc1c(S(=O)(=O)O)cc(Nc2ccc(F)cc2C(=O)O)c2c1C(=O)c1ccccc1C2=O
- inhibition (P2Y purinoceptor 4 [1]): 17% and 25%

Compound: Nc1c(S(=O)(=O)O)cc(Nc2cccc(F)c2C(=O)O)c2c1C(=O)c1ccccc1C2=O
- IC50 (P2Y purinoceptor 4 [3]): > 100 µM
- inhibition (P2Y purinoceptor 4 [1]): 10%

Compound: Nc1c(S(=O)(=O)O)cc(Nc2cc(F)ccc2C(=O)O)c2c1C(=O)c1ccccc1C2=O
- IC50 (P2Y purinoceptor 4 [3]): > 100 µM
- inhibition (P2Y purinoceptor 4 [1]): 33%

Compound: Cc1cc(Nc2ccc(F)cc2C(=O)O)c2c(c1N)C(=O)c1ccccc1C2=O
- IC50 (P2Y purinoceptor 4 [3]): 100 µM
- inhibition (P2Y purinoceptor 4 [1]): 57%

Compound: Nc1c(S(=O)(=O)O)cc(Nc2ccc(Cl)cc2C(=O)O)c2c1C(=O)c1ccccc1C2=O
- IC50 (P2Y purinoceptor 4 [3]): > 100 µM
- inhibition (P2Y purinoceptor 4 [1]): 31%

Compound: Nc1c(S(=O)(=O)O)cc(Nc2ccc(Nc3ccccc3)c(S(=O)(=O)O)c2)c2c1C(=O)c1ccccc1C2=O
- Kb (P2Y purinoceptor 12 [9]): 0.000158 µM

Results, then the compound that gave them:

- inhibition (P2Y purinoceptor 4 [2]): Active
- IC50 (P2Y purinoceptor 4 [3]): 0.233 µM
- IC50 (P2Y purinoceptor 6 [4]): 12.5 µM
- IC50 (P2Y purinoceptor 1 [5]): 5.48 µM
- IC50 (P2Y purinoceptor 2): 8.54 µM
- IC50 (P2Y purinoceptor 12 [6]): 2.41 µM
Compound: Cc1ccc(Sc2ccc(Nc3cc(S(=O)(=O)O)c(N)c4c3C(=O)c3ccccc3C4=O)cc2)c(C)c1

- inhibition (P2Y purinoceptor 6 [7]): 12%
- inhibition (P2Y purinoceptor 1 [8]): 61%
- IC50 (P2Y purinoceptor 4 [3]): 0.409 µM
- IC50 (P2Y purinoceptor 6 [4]): > 100 µM
- IC50 (P2Y purinoceptor 1 [5]): 25 µM
- IC50 (P2Y purinoceptor 2): 13.1 µM
- IC50 (P2Y purinoceptor 12 [6]): 3.59 µM
Compound: Nc1c(S(=O)(=O)O)cc(Nc2ccc(SCc3cccnc3)cc2)c2c1C(=O)c1ccccc1C2=O
